# Measurements from PMC3319156 (Journal of Medicinal Chemistry, 2011).
# Assays:
# Tyr705 of Stat3 [1] = target: T1, Tyr705 of Stat3 (Homo sapiens, UniProt P40763); assay: Inhibition of constitutive Stat3 Tyr705 phosphorylation in MDA-MB-468 cells; type: cell-based
# Summary of the method: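 MDA-MB-468 cells (4 × 10^5/well) were grown overnight in DMEM with 10% FCS. Prodrug was given from a 10 mM DMSO stock prepared fresh, for 2 h, or over a time course. After ice-cold PBS washes, cells were lysed (Hepes pH 7.4, Triton X-100, NaF, vanadate, protease inhibitors). 12 µg protein went on 8% SDS-PAGE/PVDF with 5% BSA block. Blots were probed for pStat3 Y705 by ECL, stripped at 50°C, and reprobed for total Stat3.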
# Tyr705 of Stat3 [2] = target: T1, Tyr705 of Stat3; settings: MDA-MB-468; cited from earlier work
# Stat3 [3] = target: T2, Stat3 (Homo sapiens, UniProt P40763); assay: EGF-stimulated Stat3 phosphorylation in MDA-MB-468 cells; type: cell-based; settings: MDA-MB-468, 5 µM, 1.5 h then EGF 30 min
# Ser473 of Akt [4] = assay: Akt Ser473 phosphorylation in MDA-MB-468 cells; type: cell-based
# Tyr701 of Stat1 = target: T3, Tyr701 of Stat1 (Homo sapiens, UniProt P42224); assay: IFNγ-stimulated Stat1 Tyr701 phosphorylation in MDA-MB-468 cells; type: cell-based; settings: MDA-MB-468, 1.5 h then 30 min IFNγ
# T3 sequence (P42224 1-750): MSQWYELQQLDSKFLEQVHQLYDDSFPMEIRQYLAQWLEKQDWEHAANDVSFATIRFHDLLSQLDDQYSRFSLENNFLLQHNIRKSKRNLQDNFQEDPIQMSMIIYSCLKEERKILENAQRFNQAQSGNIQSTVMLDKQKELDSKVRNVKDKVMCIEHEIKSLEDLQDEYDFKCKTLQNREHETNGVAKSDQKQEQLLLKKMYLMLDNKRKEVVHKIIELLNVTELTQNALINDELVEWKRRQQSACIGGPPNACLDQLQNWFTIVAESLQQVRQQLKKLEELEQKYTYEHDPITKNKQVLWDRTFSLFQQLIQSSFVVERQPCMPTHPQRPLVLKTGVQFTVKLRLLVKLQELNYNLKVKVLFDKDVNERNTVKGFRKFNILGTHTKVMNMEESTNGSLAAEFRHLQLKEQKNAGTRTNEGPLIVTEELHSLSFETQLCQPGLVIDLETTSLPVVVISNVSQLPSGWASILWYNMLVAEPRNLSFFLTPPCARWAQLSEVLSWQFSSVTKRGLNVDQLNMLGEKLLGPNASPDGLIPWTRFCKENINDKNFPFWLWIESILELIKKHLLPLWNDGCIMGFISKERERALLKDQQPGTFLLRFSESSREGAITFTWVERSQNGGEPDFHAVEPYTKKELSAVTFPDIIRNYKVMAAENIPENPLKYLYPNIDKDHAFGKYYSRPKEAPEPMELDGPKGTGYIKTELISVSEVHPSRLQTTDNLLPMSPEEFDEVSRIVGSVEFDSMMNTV
# Summary of the method: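 MDA-MB-468 cells were prepared as for the Stat3 assay (plated overnight in DMEM/10% FCS) and exposed to increasing test compound concentrations for 1.5 h. Interferon γ was then added at 25 ng/mL for 30 min. Lysates were run on PAGE, blotted to PVDF, and probed for pTyr701 Stat1 and total Stat1 with chemiluminescent detection.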
# cyclin D1 [5] = assay: Expression of cyclin D1 in HCC-827 cells; type: cell-based; settings: HCC-827, 5 µM
# Bcl-xL = assay: Expression of downstream gene Bcl-xL in MDA-MB-468 cells; type: cell-based; settings: MDA-MB-468, 5 µM
# Ser473 of Akt [6] = assay: Akt Ser473 phosphorylation in HCC-827 NSCLC cells; type: cell-based
# survivin [7] = assay: Expression of survivin in HCC-827 cells; type: cell-based; settings: HCC-827 lung line, 5 µM
# Stat3 [8] = target: T2, Stat3; assay: IL-6-stimulated Stat3 phosphorylation in MeWo melanoma cells; type: cell-based; settings: 1.5 hour exposure then IL-6
# Summary of the method: (§1)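 Hey, MeWo and A375 cells were seeded at 3 × 10^5 cells/well in RPMI1640 and cultured overnight, with a media change. Cells then received increasing test compound concentrations for 2 h. IL-6 at 10 ng/mL was present for the last 30 min. Lysates were blotted for pStat3 Y705 and total Stat3 as in the constitutive assay.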
# pTyr705 Stat3 = pTyr705 Stat3 (Homo sapiens, UniProt P40763); type: cell-based; settings: MDA-MB-468, 5 µM, 2 h
# Summary of the method: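 MDA-MB-468 cells on slides were given DMSO or 5 µM test compound for 2 h. Cells were fixed in 4% paraformaldehyde, permeabilized with 0.5% Triton X-100 and blocked with 3% BSA. Staining used anti-pTyr705 Stat3 and an Alexa Fluor 594 secondary. Confocal imaging used identical microscope settings throughout.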
# MDA-MB-468 cells = assay: Cytotoxicity to MDA-MB-468 cells, MTT assay; type: cell-based; settings: MDA-MB-468, treated daily for three days
# Summary of the method: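 MDA-MB-468 cells in DMEM with 10% FBS were plated at 1500 cells/well in triplicate, and the medium was changed the next day. Prodrug was dissolved fresh in ethanol to a 10 mM stock, diluted, and added. Further doses went into the same medium at 24 and 48 h, with final ethanol below 1%. Viability was read by MTT.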
# p38 MAPK = p38 MAPK phosphorylation in HCC-827 NSCLC cells; type: cell-based
# Stat3 [9] = target: T2, Stat3; assay: IL-6-stimulated Stat3 phosphorylation in HEY ovarian cancer cells; type: cell-based; settings: 1.5 hour exposure then IL-6
# Summary of the method: as §1
# survivin [10] = assay: Expression of survivin in MDA-MB-468 cells; type: cell-based; settings: MDA-MB-468 breast line, data not shown
# Stat3 [11] = target: T2, Stat3; assay: Constitutive Stat3 phosphorylation in SKOV3ip ovarian cancer cells; type: cell-based
# Summary of the method: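 SKOV3-ip cells were seeded at 3 × 10^5 cells/well in McCoy's 5A medium and handled as for MDA-MB-468. Prodrug was added from a 10 mM DMSO stock made just before use, for 2 h. Cells were lysed in Hepes pH 7.4/Triton X-100 buffer with phosphatase and protease inhibitors. 12 µg protein was run on 8% SDS-PAGE, blotted for pStat3 Y705 by ECL, then stripped and reprobed for total Stat3.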
# Stat3 [12] = target: T2, Stat3; assay: IL-6-stimulated Stat3 phosphorylation in A375 melanoma cells; type: cell-based; settings: A375, 1.5 hour exposure then IL-6
# Summary of the method: as §1
# [13] = test system: Tyr861 of the focal adhesion kinase (FAK); assay: Constitutive FAK Tyr861 phosphorylation in MDA-MB-468 cells; type: cell-based
# Summary of the method: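 Constitutive signal, no stimulus: MDA-MB-468 cells were plated overnight in DMEM/10% FCS and given test compound from a 10 mM DMSO stock for 2 h. Cells were lysed in Hepes pH 7.4 detergent buffer with phosphatase and protease inhibitors. Protein was separated by SDS-PAGE, blotted to PVDF, blocked with 5% BSA, and probed for pTyr861 FAK and total FAK.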
# Tyr694 of Stat5 = assay: Stat5 Tyr694 phosphorylation in MDA-MB-468 cells; type: cell-based
# Stat3 [14] = target: T2, Stat3; assay: Stat3 phosphorylation in HCC-827 non-small-cell lung cancer cells; type: cell-based; settings: HCC-827, 5 µM
# H528 = assay: Growth inhibition of H528 NSCLC cells; type: cell-based; settings: H528, 5–10 µM, data not shown
# cyclin D1 [15] = assay: Expression of downstream gene cyclin D1 in MDA-MB-468 cells; type: cell-based; settings: MDA-MB-468, 5 µM
# [16] = MDA-MB-468, 5 µM, 1.5 h then EGF 30 min
# [17] = MDA-MB-468, 25 µM, two hour treatment
# [18] = MDA-MB-468, 2 h treatment, western blot
# [19] = MDA-MB-468, single dose of 5 µM
# T2 sequence (P40763 whole entry): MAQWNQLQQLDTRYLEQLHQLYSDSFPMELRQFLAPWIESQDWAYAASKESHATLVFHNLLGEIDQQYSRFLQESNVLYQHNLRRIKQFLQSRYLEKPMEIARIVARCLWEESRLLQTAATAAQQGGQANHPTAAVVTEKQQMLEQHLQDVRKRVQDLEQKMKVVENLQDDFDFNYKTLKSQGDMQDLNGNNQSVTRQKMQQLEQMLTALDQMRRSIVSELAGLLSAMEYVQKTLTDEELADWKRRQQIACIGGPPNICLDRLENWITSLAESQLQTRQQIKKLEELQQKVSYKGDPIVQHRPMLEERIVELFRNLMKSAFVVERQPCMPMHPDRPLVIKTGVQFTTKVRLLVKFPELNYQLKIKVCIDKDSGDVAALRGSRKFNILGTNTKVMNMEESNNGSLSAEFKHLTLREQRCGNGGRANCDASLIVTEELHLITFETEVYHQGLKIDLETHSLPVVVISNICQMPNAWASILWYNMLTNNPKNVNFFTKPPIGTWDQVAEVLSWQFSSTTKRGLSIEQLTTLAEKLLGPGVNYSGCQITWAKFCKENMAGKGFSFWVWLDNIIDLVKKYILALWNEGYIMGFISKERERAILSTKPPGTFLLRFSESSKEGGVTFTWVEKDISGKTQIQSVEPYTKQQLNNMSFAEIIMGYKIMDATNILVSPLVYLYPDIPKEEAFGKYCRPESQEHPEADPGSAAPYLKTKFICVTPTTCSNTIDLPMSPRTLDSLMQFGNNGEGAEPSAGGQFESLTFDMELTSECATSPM
# T1 sequence (P40763 whole entry): as above
# Chain of pTyr705 Stat3 (P40763 whole entry): as above
compound,measurement,setting,value
CC(C)(C)C(=O)OCOP(=O)(OCOC(=O)C(C)(C)C)C(F)(F)c1ccc(/C=C/C(=O)N[C@H]2CCc3cccc4c3N(C2=O)[C@H](C(=O)N[C@@H](CCC(N)=O)C(=O)NCc2ccccc2)C4)cc1 [compound 3],effect on level of pStat3,"Tyr705 of Stat3 [1]; MDA-MB-468, 2 h, increasing concentrations",reduced the level of pStat3 in a dose-dependent manner
same,concentration that completely inhibited constitutive phosphorylation of Stat3 Tyr705,Tyr705 of Stat3 [2],10 µM
"C/C(=C\C(=O)N[C@H]1CCc2cccc3c2N(C1=O)[C@H](C(=O)N[C@H](C)CCC(N)=O)C3)c1ccc(C(F)(F)P(=O)(OCOC(=O)C(C)(C)C)OCOC(=O)C(C)(C)C)cc1 [compound 34, βMF2Pm(POM2)Cinn-Haic-Apa]",increase in Stat3 phosphorylation induced by EGF,Stat3 [3],completely inhibited
same,Akt Ser473 phosphorylation,Ser473 of Akt [4]; [16],do not inhibit Akt phosphorylation
same,Akt phosphorylation at high concentration,Ser473 of Akt [4]; [17],inhibited phosphorylation
same,concentration of complete inhibition of Stat1 phosphorylation,Tyr701 of Stat1,5 µM
same,expression of cyclin D1,cyclin D1 [5],not inhibited
same,expression of Bcl-xL,Bcl-xL,No inhibition
same,concentration at which pStat3 was completely inhibited,Tyr705 of Stat3 [1]; [18],0.5 µM
same,concentration with noticeable inhibition of pStat3,Tyr705 of Stat3 [1]; [18],0.1 µM
same,time at which pStat3 formation was completely inhibited,Tyr705 of Stat3 [1]; [19],30 min
same,time for which complete inhibition of pStat3 was sustained,Tyr705 of Stat3 [1]; [19],4 h
same,phosphorylation of Ser473 of Akt,Ser473 of Akt [6],no effect
same,expression of survivin,survivin [7],reduced
same,IL-6-induced pStat3 formation,Stat3 [8],inhibited pStat3 formation
same,pStat3 nuclear localization,pTyr705 Stat3,abrogated nuclear localization
same,survival curves with daily dosing compared with single dose,MDA-MB-468 cells,little change in the survival curves
same,phosphorylation of p38 MAPK,p38 MAPK,no effect
same,IL-6-induced pStat3 formation,Stat3 [9],inhibited pStat3 formation
same,expression of survivin,survivin [10],reduced
same,concentration at which constitutively activated Stat3 was completely inhibited,Stat3 [11],1 µM
same,IL-6-induced pStat3 formation,Stat3 [12],inhibited pStat3 formation
same,FAK phosphorylation at high concentration,[13]; [17],inhibited phosphorylation
same,FAK Tyr861 phosphorylation,"[13]; MDA-MB-468, 2 h treatment",no reduction of Tyr861 phosphorylation
same,Stat5 phosphorylation,Tyr694 of Stat5; [16],not inhibited
same,Stat5 phosphorylation at high concentration,Tyr694 of Stat5; [17],inhibited phosphorylation
same,duration of pStat3 inhibition,Stat3 [14],at least 4 h
same,pStat3 level at 24 h,Stat3 [14]; 24 h,had not returned to pretreatment levels
same,inhibition,H528,< 20%
same,expression of cyclin D1,cyclin D1 [15],No inhibition
